Source: PubChem BioAssay (several laboratories)
Shown are actives, neighbours in structure and some others; about 2.2% of the full set was active somewhere.
Arbovirus anti = antivirals against arbovirus infection, primary screen, cell-based, full library, 10K replicate subset | arbovirus infection cell-based antiviral screen | inhibition, % at 10 µM | 200,000 tested, 0.37% active | AID 1251, 2008; in the data active = inhibition above about 30%
RBBP9 inhibitor = human RBBP9 inhibitors, primary screen, biochemical, fluorescence polarization, FP-Rh probe, HTS; recombinant RBBP9; inhibition, % at 7.94 µM; 220,000 tested, 0.2% active; AID 1515, 2009;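 active = inhibition above the campaign mean of all tested compounds plus 3 SD, cut at about 14% in these data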;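 note: plate controls were DMSO wells with RBBP9 for no effect and wells lacking RBBP9 protein for full effect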
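Material: RBBP9 protein. Amount: RBBP9 at 2.5 µM in dispensed solution, before mixing. Schedule: 30 min then 45 min, 25 °C. Medium: Tris buffer pH 8.0, NaCl, Pluronic. Measured by: fluorescence polarization. Measure: percent inhibition from mP, scaled between DMSO and no-protein wells. Replication: one well per compound.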
PKD1 kinase inh = inhibitors of human PKD1 kinase, biochemical, fluorescence polarization; 200,000 tested, 0.056% active; inhibition, % (no concentration beside the values); AID 797, 2007; Serine/threonine-protein kinase D1 (Homo sapiens), Q15139; PKD1 kinase fluorescence polarization assay; in the data active = inhibition above about 50%
Target sequence (Q15139 whole entry, looked up): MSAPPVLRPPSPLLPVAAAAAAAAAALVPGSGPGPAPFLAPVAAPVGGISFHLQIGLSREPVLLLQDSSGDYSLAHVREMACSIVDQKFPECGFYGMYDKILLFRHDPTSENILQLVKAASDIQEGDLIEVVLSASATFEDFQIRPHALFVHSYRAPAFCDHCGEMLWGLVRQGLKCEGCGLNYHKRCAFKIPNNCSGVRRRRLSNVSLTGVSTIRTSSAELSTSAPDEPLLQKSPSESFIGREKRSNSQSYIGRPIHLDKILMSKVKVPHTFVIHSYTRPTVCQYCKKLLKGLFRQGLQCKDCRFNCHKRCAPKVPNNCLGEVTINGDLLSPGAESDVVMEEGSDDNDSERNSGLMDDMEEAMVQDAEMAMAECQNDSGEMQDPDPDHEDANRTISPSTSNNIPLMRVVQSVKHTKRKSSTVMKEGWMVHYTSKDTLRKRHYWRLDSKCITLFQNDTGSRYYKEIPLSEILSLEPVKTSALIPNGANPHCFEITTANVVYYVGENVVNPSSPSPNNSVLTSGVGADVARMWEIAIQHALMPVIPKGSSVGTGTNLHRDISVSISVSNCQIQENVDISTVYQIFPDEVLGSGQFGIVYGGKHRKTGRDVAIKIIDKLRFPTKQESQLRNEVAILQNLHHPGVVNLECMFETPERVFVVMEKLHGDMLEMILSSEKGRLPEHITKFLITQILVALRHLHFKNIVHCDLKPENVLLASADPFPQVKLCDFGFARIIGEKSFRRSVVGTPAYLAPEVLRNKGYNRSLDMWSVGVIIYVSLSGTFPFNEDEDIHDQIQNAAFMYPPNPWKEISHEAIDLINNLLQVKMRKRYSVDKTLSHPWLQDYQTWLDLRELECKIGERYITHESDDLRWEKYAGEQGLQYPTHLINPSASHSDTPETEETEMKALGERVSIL
DTT redox prof = compounds producing H2O2 with reducing agent – biochemical, NIH compound library profiling, artefact control for MLSCN library redox annotation, primary screen. AID 878, 2007. activation, % at 10 µM. DTT-dependent redox cycling H2O2, phenol red/HRP absorbance; 100% = 100 µM peroxide control, 0% = buffer. 200,000 tested, 0.03% active;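 active = activation of at least 50% relative to the plate's high and low controls in the primary single-dose screen; inactive = activation below 50%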;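 note: compound incubated with DTT at 0.8 mM final as the reducing agent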
p97 ATPase inh = inhibitors of human p97 ATPase, primary screen, biochemical; 220,000 tested, 0.42% active; inhibition, % at 8 µM; Transitional endoplasmic reticulum ATPase (Homo sapiens), P55072; AID 1481, 2009; recombinant p97 ATPase, Kinase-Glo ATP luminescence, 3 h; in the data active = inhibition above about 15%;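 note: 0% = DMSO vehicle and 100% = wells lacking enzyme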
Wee1 degr inh = Wee1 degradation inhibitors, primary screen, cell-based, HeLa, Wee1K328M-luciferase, luminescence. 220,000 tested, 1.2% active. AID 1321, 2008. HeLa Luc-Wee1K328M stability; 100% = proteasome inhibitor MG132 effect. Wee1-like protein kinase (Homo sapiens), P30291. reporter increase, % at 5 µM;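 active = activation above the mean of all tested compounds plus 3 SD, set per screening run, cut at about 8.8% in these data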;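 note: cells exposed to compound for 20 h before luminescence read; 0% = DMSO alone and 100% = MG132 at 30 µM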
An asterisk follows results filed as active; . = no result given.

SMILES	Arbovirus anti	RBBP9 inhibitor	PKD1 kinase inh	DTT redox prof	p97 ATPase inh	Wee1 degr inh
O=C(Nc1ccc(S(=O)(=O)NCc2ccccc2)cc1)c1ccc(Br)o1	-10	-11	3	-1	-7	6
O=C(Nc1ccc2c(c1)CCC2)c1c(F)cccc1Cl	15	-7	3	-2	-3	8.9*
O=C(N/N=C/c1ccccc1OC(F)F)c1cc(-c2ccncc2)nc2ccccc12	-3	2	-3	0	3	11*
COc1ccc(CC(NC(C)=O)C(=O)NC2CCN(c3nc(C)cc(C)c3C#N)CC2)c(OC)c1 (stereo unspecified)	-3	-11	6	-2	-2	9.4*
O=C(CNS(=O)(=O)c1ccccc1)Nc1ccc2c(c1)OCO2	14	-8	-8	0	6	-3
CN(C)c1ccc(C(=O)/C=C/c2ccco2)cc1	-6	-7	3	1	0	9.4*
CCCCCN1CC(O)=C(c2nc3ccccc3[nH]2)C1=N	-2	-1	5	0	1	10*
CC1=C(C#N)C(=O)NC(=O)/C1=C\c1ccc(-c2cc(C)c(C)cc2[N+](=O)[O-])o1	34*	1	1	-2	-3	-2
CN(C)/N=C/c1c(O)ccc2ccccc12	0	6	-8	-1	0	0
Cc1ccc(-c2nn(-c3ccccc3)cc2CNCc2ccccc2)cc1	-30	4	1	0	1	1
O=C(NNC(=O)c1cc(-c2ccco2)nc2ccccc12)c1ccccc1	.	-3	.	.	9	-2
Cc1cccc(C(=O)Nc2scc(CC(C)C)c2C(=O)O)c1	65*	-3	-4	0	2	0
c1ccc(OCCN2CCN(Cc3nc(-c4ccc5c(c4)OCO5)no3)CC2)cc1	-1	6	-1	0	-3	-2
CCCCN(C)C(=O)c1cc2cc3cc(OC)ccc3nc2o1	-32	-8	0	0	-5	10*
CN(c1ncc(C(F)(F)F)cc1Cl)N1C(=O)c2cccc(N)c2C1=O	3	-6	4	-1	-2	10*
S=c1[nH]nc(-c2ccco2)n1/N=C/c1ccccc1Cl	0	-8	9	0	6	-1
Cc1ccccc1OCc1nc(-c2ccccc2)no1	-1	1	1	1	4	11*
NS(=O)(=O)c1cc2c(cc1C(F)(F)F)NC(Cc1ccccc1)NS2(=O)=O (stereo unspecified)	3	-7	-14	0	3	10*
Cc1ccc(NC(=O)C2SC(=Nc3ccccc3)C(C(=O)Nc3ccc(Cl)cc3)=C2N)cc1 (stereo unspecified)	-12	-8	4	0	5	-3
O=C(c1ccccc1)N1CCN(c2ccc([N+](=O)[O-])c(NCC3CCCO3)c2)CC1 (stereo unspecified)	-4	-5	-2	0	-3	11*
Cc1ccc(/C=C/C(=O)c2ccccc2)cc1	2	-4	3	0	-8	8.9*
CC1CC(=O)Nc2ccccc2N1C(=O)CN1CCN(c2ccccc2)CC1 (stereo unspecified)	14	-2	-8	-2	5	-3
CN(CCC#N)C(=S)NC(=O)c1ccc(S(=O)(=O)N2CCOCC2)cc1	14	-11	1	0	-4	0
N=C1c2ccccc2CN1c1ccc(N2CCOCC2)c(S(=O)(=O)Nc2ccc(Cl)cc2)c1	.	-6	.	.	12	-2
CC1=CN2C(=N)/C(=C/c3ccco3)C(=O)N=C2S1	-14	0	-4	0	1	4
SMILES	Arbovirus anti	RBBP9 inhibitor	PKD1 kinase inh	DTT redox prof	p97 ATPase inh	Wee1 degr inh
CSCC[C@H](NC(=O)c1cccc([N+](=O)[O-])c1C)c1nc2ccccc2[nH]1	-6	-4	6	0	-4	-4
CC(C)c1nc(SCC(=O)Nc2cccc(S(N)(=O)=O)c2)n[nH]1	1	-7	5	2	0	10*
Cc1ccc2nc(-c3ccc(NC(=O)COC(=O)c4ccc(Br)o4)cc3)sc2c1	-26	8	-3	1	-4	7
c1ccc(CNc2c3c(nc4ncnn24)CCC3)cc1	.	4	.	.	9	-2
O=C(N/N=C/c1cccc2nccnc12)c1ccccc1O	.	-8	.	.	1	2
O=c1c(Cl)c(N2CCN(c3ccc(F)cc3)CC2)cnn1C12CC3CC(CC(C3)C1)C2	37*	-4	4	0	-12	-3
COC(=O)/C(C#N)=C/c1c(Oc2cccc(C)c2)nc2ccccn2c1=O	.	1	.	.	0	0
CC1CCCN(c2ccc(C(=O)NCC3CCCO3)cn2)C1 (stereo unspecified)	3	-11	0	0	-7	9.6*
CNc1ccc(Br)cc(C(=O)/C=C/c2ccc3c(c2)OCO3)c1=O	5	4	4	-4	15*	-5
CCN1CCN(S(=O)(=O)c2cc(C(=O)O)ccc2Cl)CC1	.	-1	.	.	1	9.6*
Cc1ccccc1NC(=O)C1CCCN1/C=C/C(=O)C(F)(F)F (stereo unspecified)	1	-4	3	0	-2	0
Cc1ccc(S(=O)(=O)n2ccc(-c3ccc(OCc4c(F)cccc4Cl)cc3)n2)cc1	4	-7	-17	2	-6	8.8*
CC1CCCCC1NCC(=O)NCc1ccc(F)cc1 (stereo unspecified)	-2	-4	-1	-1	-6	0
O=S(=O)(/C=C/c1ccccc1)Nc1ccc(N2CCOCC2)cc1	-4	2	7	0	-5	10*
O=C(CS(=O)(=O)Cc1ccccc1)Nc1nc2ccccc2s1	48*	-4	-7	2	1	-2
O=C(CC1S/C(=N/N=C/c2c[nH]c3ccc(OCc4ccccc4)cc23)NC1=O)Nc1ccccc1 (stereo unspecified)	-1	-2	-9	0	-3	8.9*
O=C1CCc2cc(S(=O)(=O)N3CCCC3C(=O)NC3CCCCCCC3)ccc2N1 (stereo unspecified)	-2	-6	-10	-3	-7	-2
CCc1ccc2[nH]c(O)c(N=Nc3nc(-c4ccccc4)cs3)c2c1	-22	-4	-5	2	5	9.7*
Cc1nc2c3cc(F)ccc3n(CCN3CCCCC3)c2s1	-18	6	-1	2	-3	9.7*
